Measurements as given in PubChem BioAssay.
Inconclusive results are not listed.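 Rule for the calls, unless noted: active = growth inhibition above 25% in both replicates, a cutoff set 3 SD above the mean; inconclusive = above 25% in only one replicate; inactive = the rest.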

Experiments:
[1] = S. cerevisiae growth inhibition in permissive medium (OD615), pilot counter-assay for S. cerevisiae lifespan shortening project, permissive growth control (AID 705); conditions: OD615, 24 h, at 10 µM, stronger effect = higher value
Procedure, shortened: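 Test system: Saccharomyces cerevisiae strain carrying genetically modified DeaD replicative-lifespan system; buffer or medium: SC raffinose/galactose permissive medium; dosing: one dose 10 µM, DMSO 0.25% final; times: 24 h exposure, 30 °C; measured by: OD at 615 nm; read-out basis: growth inhibition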

[2] = S. cerevisiae growth inhibition in restrictive medium, OD615, pilot screen, restrictive growth control, yeast lifespan reduction project (AID 706;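 active = growth inhibition above a set limit, 3 SD over mean compound inhibition, in both replicates, cut at about 43% in these data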;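 note: modified DeaD lifespan yeast strain shifted to restrictive glucose medium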); conditions: OD615, 48 h, at 10 µM, stronger effect = higher value
Procedure, shortened: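 material = engineered S. cerevisiae DeaD strain | buffer or medium = glucose-based CSMM-D restrictive medium | dosing = one concentration, 10 µM final, 0.25% DMSO | schedule = 4 h pre-growth plus 48 h compound exposure, 30 °C | detection = OD615 absorbance reading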

[3] = doxorubicin toxicity protection in MRP-1 cells – H69AR cells, CellTiter-Glo, duplicate, MRP-1 activator project, pilot screen (AID 807;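 active = viability increase at or above a cutoff of the median across tested compounds plus 3 SD, cut at about 8.5% in these data, passing the limit was not always enough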;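 note: compound pretreatment 18-22 h then 72 h combined with doxorubicin; 0% = doxorubicin alone and 100% = vehicle without doxorubicin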); conditions: H69AR viability with doxorubicin, CellTiter-Glo luminescence; at 10 µM; stronger effect = higher value
[4] = viability of HCT116 without oncogenic beta-catenin – human colon tumor cells, pilot screen (AID 823;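 active = cell viability at or below a set limit in both duplicate runs, the limit being the all-compound median minus 4 SD, cut at about 23% in these data, passing the limit was not always enough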;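 note: 0% = wells killed by 20 µM Hyamine and 100% = untreated DMSO cell wells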); conditions: HCT116 beta-catenin knockout viability, CellTiter-Glo, 60 h; at 10 µM; stronger effect = lower value
[5] = viability of PTEN-null HCT116 cells – cell-based, HCT116 clonal line, CellTiter-Glo, pilot screen (AID 824;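 active = viability at or below 27.92% in each of two runs, the all-compound median minus 4 SD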;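 note: 0% = 20 µM Hyamine control and 100% = vehicle cell control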); conditions: HCT116 PTEN-deleted viability, 60 h, at 10 µM, stronger effect = lower value
[6] = RAM pathway blockade in budding yeast – dse1pr::URA3 reporter, 5-FOA selection, pilot screen (AID 869;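 active = inhibition over a set limit, the all-compound mean plus 3 SD, in both replicate runs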;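 note: 0% = DMSO wells with no growth and 100% = 10 µM 1-NA-PP1 with full growth; RAM network block rescues cells from 5-FOA so hits raise OD615 growth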); conditions: S. cerevisiae dse1pr::URA3 5-FOA growth, OD615, 2 d; at 10 µM; stronger effect = higher value; strain carries analog-sensitive mutant Cbk1 kinase
[7] = RAM signaling pathway blockade in yeast – S. cerevisiae, Pdr1DBD-CYC8 efflux-inhibited sensitized strain, primary screen (AID 1298;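 active = RAM network inhibition above 8.4% in each of two replicates, 3 SD over the compound average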;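 note: 0% = DMSO untreated cells without growth and 100% = 10 µM 1-NA-PP1 full growth; higher means more yeast growth rescued from 5-FOA killing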); conditions: S. cerevisiae cbk1-as DSE1-URA3 strain, 5-FOA growth OD615, 2 d; at 50 µM; stronger effect = higher value

CCOC(=O)c1c(C)n(C)c2ccc(OCC(O)CN(CC)CC)cc12 (configuration not stated)
inactive: growth inhibition [1] -9.63% | growth inhibition [2] -1.99% | viability increase [3] -4.23% | viability [4] 77.6% | viability [5] 81.5% | inhibition [6] 1.71% | RAM network inhibition [7] -0.57%

Cc1cc(=O)oc(C)c1C(=O)N1CCc2c([nH]c3ccccc23)C1C(C)C (configuration not stated)
inactive: growth inhibition [1] 3.99% | growth inhibition [2] 3.98% | viability increase [3] -5% | viability [4] 94.9% | viability [5] 89.4% | inhibition [6] 1.1% | RAM network inhibition [7] 4.47%

CC1CCCN(Cc2nc3c(c(=O)n(C)c(=O)n3C)n2Cc2cccc3ccccc23)C1 (configuration not stated)
inactive: growth inhibition [1] -4.69% | growth inhibition [2] -2.08% | viability increase [3] -3.36% | viability [4] 73.2% | viability [5] 80% | inhibition [6] 1.08% | RAM network inhibition [7] 0.76%

O=C(c1cc(F)c(F)cc1Cl)N1CCCCC1
inactive: growth inhibition [1] -2.35% | growth inhibition [2] 1.34% | viability increase [3] -1.35% | viability [4] 92.1% | viability [5] 90.6% | inhibition [6] 2.08% | RAM network inhibition [7] 2.31%

O=C1CCc2cc(S(=O)(=O)N3CCCC3C(=O)N3CCN(c4ccccc4)CC3)ccc2N1 (configuration not stated)
inactive: growth inhibition [1] -10.3% | growth inhibition [2] -12.1% | viability increase [3] -3.91% | viability [4] 105% | viability [5] 85% | inhibition [6] 3.67% | RAM network inhibition [7] 4.76%

O=C(NCCC1=CCCCC1)NC1CCCCC1
inactive: growth inhibition [1] -7.04% | growth inhibition [2] 8.29% | viability increase [3] -0.3% | viability [4] 87.2% | viability [5] 87.3% | inhibition [6] 1.33% | RAM network inhibition [7] 5.84%

CSc1nnc(NC(=O)C2CCCCC2)s1
inactive: growth inhibition [1] -7.81% | growth inhibition [2] -6.62% | viability increase [3] 0.06% | viability [4] 97% | viability [5] 99.3% | inhibition [6] -0.045% | RAM network inhibition [7] 0.63%

COc1cccc(OCCCCSc2ncccn2)c1
inactive: growth inhibition [1] 0.33% | growth inhibition [2] 4.57% | viability increase [3] -2.94% | viability [4] 93.2% | viability [5] 90.2% | inhibition [6] -0.22% | RAM network inhibition [7] 4.14%

CCCCNC(=O)c1cc(-c2ccc(OC)c(OC)c2)on1
inactive: growth inhibition [1] 0.455% | growth inhibition [2] 5.25% | viability increase [3] 2.07% | viability [4] 104% | viability [5] 96.9% | inhibition [6] -0.37% | RAM network inhibition [7] -0.26%

CCCCC(=O)Nc1nc(C)c(C(C)=O)s1
inactive: growth inhibition [1] -13.3% | growth inhibition [2] -2.2% | viability increase [3] 0.48% | viability [4] 98.8% | viability [5] 88.7% | inhibition [6] 1.14% | RAM network inhibition [7] -1%

Cc1cc(-c2nnc(-c3cc4ccccc4oc3=O)o2)c(C)n1-c1ccccc1
inactive: growth inhibition [1] -0.055% | growth inhibition [2] -2.88% | viability increase [3] -2.92% | viability [4] 79.7% | viability [5] 79.1% | inhibition [6] 3.04% | RAM network inhibition [7] 3.21%

Cc1ccc(S(=O)(=O)n2ccnc2)cc1C
inactive: growth inhibition [1] -7.98% | growth inhibition [2] -8.12% | viability increase [3] -0.49% | viability [4] 96.1% | viability [5] 88.9% | inhibition [6] 1.86% | RAM network inhibition [7] 2.35%

O=C(COC(=O)C1CCCO1)Nc1cccc(C(F)(F)F)c1 (configuration not stated)
inactive: growth inhibition [1] -22.8% | growth inhibition [2] -15.9% | viability increase [3] 0% | viability [4] 91.8% | viability [5] 94.5% | inhibition [6] 1.63% | RAM network inhibition [7] 2.45%

O=C(C1CCN(S(=O)(=O)c2cccc3cccnc23)CC1)N1CCN(c2ccccc2)CC1
inactive: growth inhibition [1] 1.1% | growth inhibition [2] 16.9% | viability increase [3] -3.27% | viability [4] 87.7% | viability [5] 83.8% | inhibition [6] 1.76% | RAM network inhibition [7] 6.12%

CCOCCCNC(=O)c1cn(C)c2ccc(S(=O)(=O)N(C)C3CCCCC3)cc2c1=O
inactive: growth inhibition [1] -5.04% | growth inhibition [2] -14.3% | viability increase [3] -4.93% | viability [4] 108% | viability [5] 101% | inhibition [6] 0.93% | RAM network inhibition [7] -0.73%

Cc1ccc2c(c1)C(c1ccc(F)cc1)N(C(=O)C1CC1)CC(=O)N2 (configuration not stated)
inactive: growth inhibition [1] -3.41% | growth inhibition [2] -4.04% | viability increase [3] -1.19% | viability [4] 83% | viability [5] 75.2% | inhibition [6] -0.015% | RAM network inhibition [7] 1.7%

CC(C)N(C(=O)COc1ccc(Br)cc1Cl)C(C)C
inactive: growth inhibition [1] -6.94% | growth inhibition [2] -12.8% | viability increase [3] 0.81% | viability [4] 76.5% | viability [5] 83.1% | inhibition [6] 1.12% | RAM network inhibition [7] 0.74%

CCCNC(=O)NCCc1c(C)[nH]c2ccccc12
inactive: growth inhibition [1] 4.3% | growth inhibition [2] -9.91% | viability increase [3] -3.16% | viability [4] 99.8% | viability [5] 99% | inhibition [6] 1.35% | RAM network inhibition [7] 1.69%

O=C(Cn1nc(Cc2cccnc2)c2ccccc2c1=O)N1CCN(C(=O)c2ccco2)CC1
inactive: growth inhibition [1] 4.07% | growth inhibition [2] 0.805% | viability increase [3] -0.74% | viability [4] 104% | viability [5] 104% | inhibition [6] 0.64% | RAM network inhibition [7] 2.7%

CCOc1ccc(-n2c(Cc3cc(=O)[nH]c(=O)[nH]3)nnc2SCc2cccnc2)cc1
inactive: growth inhibition [1] 2.83% | growth inhibition [2] 5.83% | viability increase [3] 1.08% | viability [4] 107% | viability [5] 105% | inhibition [6] 1.84% | RAM network inhibition [7] 0.84%

Cc1onc(-c2ccccc2)c1C(=O)Nc1cccc(C#N)c1
inactive: growth inhibition [1] -20.3% | growth inhibition [2] -6.79% | viability increase [3] -2.52% | viability [4] 96.5% | viability [5] 88.5% | inhibition [6] 2.92% | RAM network inhibition [7] 4.56%

CCOC(=O)c1[nH]c(C)c(C(=O)NCCN2CCOCC2)c1C
inactive: growth inhibition [1] -3.9% | growth inhibition [2] -8.41% | viability increase [3] -1.39% | viability [4] 103% | viability [5] 97.7% | inhibition [6] 0.85% | RAM network inhibition [7] -0.87%

COc1ccc(N(CC(=O)NC2CCCCC2)S(=O)(=O)c2cccnc2)cc1
inactive: growth inhibition [1] -2.11% | growth inhibition [2] 3.61% | viability increase [3] -1.68% | viability [4] 99.6% | viability [5] 105% | inhibition [6] 1.57% | RAM network inhibition [7] 2.86%

Cc1ccccc1-c1ccc(Nc2ccc(C(=O)N3CCOCC3)cc2)nn1
inactive: growth inhibition [1] 1.06% | growth inhibition [2] -5.71% | viability increase [3] -2.49% | viability [4] 98.4% | viability [5] 97.2% | inhibition [6] 1.39% | RAM network inhibition [7] -0.83%

Cc1ccc(C)c(-n2c(Cc3cc(=O)[nH]c(=O)[nH]3)nnc2SC(C)C)c1
inactive: growth inhibition [1] 0.205% | growth inhibition [2] 11.1% | viability increase [3] -3.19% | viability [4] 97.7% | viability [5] 89.9% | inhibition [6] 1.74% | RAM network inhibition [7] 0.84%

COc1ccc(N=C(N(C)C)P(=O)(N(C)C)N(C)C)cc1
inactive: growth inhibition [1] -5.46% | growth inhibition [2] 0.105% | viability increase [3] -1.44% | viability [4] 103% | viability [5] 98.4% | inhibition [6] 0.22% | RAM network inhibition [7] 6.63%

O=S(=O)(Nc1cccc(-c2nc3cccnc3s2)c1)c1ccc2c(c1)OCCO2
inactive: growth inhibition [1] -0.93% | growth inhibition [2] 13.3% | viability increase [3] 0.73% | viability [4] 97.7% | viability [5] 85.3% | inhibition [6] 3.69% | RAM network inhibition [7] 5.51%

O=C1c2ccccc2C(=O)N1CSc1ncccn1
inactive: growth inhibition [1] 0.27% | growth inhibition [2] -7.91% | viability increase [3] -3.86% | viability [4] 87.4% | viability [5] 89.7% | inhibition [6] 1.09% | RAM network inhibition [7] 2.25%

O=C(Nc1ccc(Br)cc1)c1cnccn1
inactive: growth inhibition [1] -12.7% | growth inhibition [2] -21.8% | viability increase [3] -0.6% | viability [4] 98.1% | viability [5] 94.4% | inhibition [6] 1.59% | RAM network inhibition [7] 4.87%

O=c1c2c3c(sc2nc2n1CCCCC2)CCCC3
inactive: growth inhibition [1] -12.6% | growth inhibition [2] -15.5% | viability increase [3] -1.02% | viability [4] 90.4% | viability [5] 85.6% | inhibition [6] 0.635% | RAM network inhibition [7] 0.62%

CC1CCCN(C(=O)CNC(=O)Cn2ccc3ccccc3c2=O)C1 (configuration not stated)
inactive: growth inhibition [1] -10.8% | growth inhibition [2] -1.01% | viability increase [3] -1.73% | viability [4] 99.5% | viability [5] 94.5% | inhibition [6] 2.08% | RAM network inhibition [7] 2.25%

CN(C)C(=O)c1nnc(Cc2ccc(Cl)cc2)o1
inactive: growth inhibition [1] -8.24% | growth inhibition [2] 7.88% | viability increase [3] 2.17% | viability [4] 98.5% | viability [5] 108% | inhibition [6] 0.31% | RAM network inhibition [7] 7.05%

CCOC(=O)CN1CC23C=CC(O2)C(C(=O)NCc2ccc(C)cc2)C3C1=O (configuration not stated)
inactive: growth inhibition [1] -6.12% | growth inhibition [2] -3.33% | viability increase [3] -0.1% | viability [4] 99.5% | viability [5] 109% | inhibition [6] 1.29% | RAM network inhibition [7] 1.3%

COc1ccc(Cn2c(=O)[nH]c3cc(C(=O)N4CCN(Cc5ccccc5)CC4)ccc3c2=O)cc1
inactive: growth inhibition [1] 1.4% | growth inhibition [2] -4.04% | viability increase [3] 1.49% | viability [4] 36.3% | viability [5] 49.7% | inhibition [6] 0.835% | RAM network inhibition [7] 1.57%

COC(=O)C(C)NC(=O)C1CCCN1S(=O)(=O)c1cc(C)c(Cl)cc1C (configuration not stated)
inactive: growth inhibition [1] -5.19% | growth inhibition [2] -6.72% | viability increase [3] -1.54% | viability [4] 93.8% | viability [5] 94.9% | inhibition [6] 0.935% | RAM network inhibition [7] 0.4%

C=C(C)Cn1c(CNC(C)=O)nc2ccccc21
inactive: growth inhibition [1] -12.2% | growth inhibition [2] -25.6% | viability increase [3] -0.52% | viability [4] 108% | viability [5] 94.3% | inhibition [6] 0.645% | RAM network inhibition [7] 3.9%
